Experimental findings from ChEMBL document CHEMBL1154983, “Arylpiperazine-containing pyrrole 3-carboxamide derivatives targeting serotonin 5-HT(2A), 5-HT(2C), and the serotonin transporter as a potential antidepressant” (Bioorg Med Chem Lett, 2010) are described below.

Test [1] relates to Mus musculus. In words: Antidepressant activity in mouse assessed as decrease in duration of immobility at 10 mg/kg, po during final 5 mins of the 6 mins session by forced swimming test. Format: functional. Details: scale not given: the % may be the effect or the level left. The essentials:
(§1)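 Mice swam 10 min in a 25-cm glass cylinder (10 cm diameter) holding 15 cm of water at 23 1 °C. Twenty-four hours later, drug was given po 60 min before retesting. Immobility (floating upright with only small movements keeping head above water) was totalled over the last 5 min of the 6-min test.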

Test [2] has as its target 5-hydroxytryptamine receptor 7 (Homo sapiens, UniProt P34969). As to the kind of experiment: Inhibition of 5HT7 receptor.
Test [3] has as its system Mus musculus. As to the kind of experiment: Antidepressant activity in mouse assessed as decrease in duration of immobility at 100 mg/kg, po during final 5 mins of the 6 mins session by forced swimming test. Details: scale not given: the % may be the effect or the level left. The test is classed as functional. The procedure, abridged:
as §1

Another test addresses Cytochrome P450 2D6 (Homo sapiens, UniProt P10635). As to the kind of experiment: Inhibition of CYP2D6. The test is classed as ADME.
Test [4] has as its target 5-hydroxytryptamine receptor 6 (Homo sapiens, UniProt P50406). As to the kind of experiment: Inhibition of 5HT6 receptor.
For a further test, the target named is T1, D(4) dopamine receptor (Homo sapiens, UniProt P21917).
T1 sequence (P21917 whole entry): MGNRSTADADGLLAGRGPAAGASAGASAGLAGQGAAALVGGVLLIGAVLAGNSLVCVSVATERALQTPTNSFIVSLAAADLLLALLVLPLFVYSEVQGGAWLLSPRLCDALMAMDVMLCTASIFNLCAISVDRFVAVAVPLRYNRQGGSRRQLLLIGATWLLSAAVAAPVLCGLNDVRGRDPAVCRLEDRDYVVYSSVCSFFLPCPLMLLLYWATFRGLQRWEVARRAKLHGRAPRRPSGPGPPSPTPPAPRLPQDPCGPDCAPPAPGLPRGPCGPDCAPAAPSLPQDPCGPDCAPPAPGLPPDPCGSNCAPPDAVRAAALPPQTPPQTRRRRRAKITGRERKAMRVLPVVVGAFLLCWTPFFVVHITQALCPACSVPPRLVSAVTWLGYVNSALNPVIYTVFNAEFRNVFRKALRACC
As to the kind of experiment: Inhibition of dopamine D4 receptor.

The target in test [5] is T2, 5-hydroxytryptamine receptor 1A (Homo sapiens, UniProt P08908).
T2 sequence (P08908 whole entry): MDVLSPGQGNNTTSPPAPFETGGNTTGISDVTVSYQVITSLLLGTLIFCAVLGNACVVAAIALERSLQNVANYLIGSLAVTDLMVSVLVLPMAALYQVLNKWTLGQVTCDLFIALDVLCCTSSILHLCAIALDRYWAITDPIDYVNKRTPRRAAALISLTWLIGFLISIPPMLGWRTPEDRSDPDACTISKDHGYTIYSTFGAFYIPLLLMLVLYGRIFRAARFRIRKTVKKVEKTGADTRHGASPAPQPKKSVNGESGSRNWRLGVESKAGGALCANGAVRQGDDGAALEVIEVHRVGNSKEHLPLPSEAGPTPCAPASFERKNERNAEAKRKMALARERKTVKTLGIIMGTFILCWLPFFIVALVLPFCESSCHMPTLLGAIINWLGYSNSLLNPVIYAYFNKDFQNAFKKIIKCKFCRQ
In words: Inhibition of 5HT1A receptor.

In another test the target is T3, Cytochrome P450 1A2 (Homo sapiens, UniProt P05177).
T3 sequence (P05177 whole entry): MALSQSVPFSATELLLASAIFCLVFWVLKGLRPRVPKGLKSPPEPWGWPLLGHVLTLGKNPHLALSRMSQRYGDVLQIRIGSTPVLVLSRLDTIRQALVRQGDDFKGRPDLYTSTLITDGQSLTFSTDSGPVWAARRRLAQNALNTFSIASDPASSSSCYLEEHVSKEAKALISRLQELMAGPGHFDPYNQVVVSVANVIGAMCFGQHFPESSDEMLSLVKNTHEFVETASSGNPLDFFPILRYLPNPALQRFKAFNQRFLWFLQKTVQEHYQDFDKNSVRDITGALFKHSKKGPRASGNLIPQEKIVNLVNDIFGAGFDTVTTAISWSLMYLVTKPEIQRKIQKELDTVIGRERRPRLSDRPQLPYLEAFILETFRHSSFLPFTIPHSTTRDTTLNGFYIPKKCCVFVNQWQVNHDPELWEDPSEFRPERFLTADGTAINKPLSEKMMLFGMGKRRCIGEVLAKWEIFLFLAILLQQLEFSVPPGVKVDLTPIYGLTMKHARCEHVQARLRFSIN
As to the kind of experiment: Inhibition of CYP1A2. The test is classed as ADME.

In another test the target is D(2) dopamine receptor (Homo sapiens, UniProt P14416). As to the kind of experiment: Inhibition of dopamine D2 receptor.
Sequence of D(2) dopamine receptor (P14416 whole entry): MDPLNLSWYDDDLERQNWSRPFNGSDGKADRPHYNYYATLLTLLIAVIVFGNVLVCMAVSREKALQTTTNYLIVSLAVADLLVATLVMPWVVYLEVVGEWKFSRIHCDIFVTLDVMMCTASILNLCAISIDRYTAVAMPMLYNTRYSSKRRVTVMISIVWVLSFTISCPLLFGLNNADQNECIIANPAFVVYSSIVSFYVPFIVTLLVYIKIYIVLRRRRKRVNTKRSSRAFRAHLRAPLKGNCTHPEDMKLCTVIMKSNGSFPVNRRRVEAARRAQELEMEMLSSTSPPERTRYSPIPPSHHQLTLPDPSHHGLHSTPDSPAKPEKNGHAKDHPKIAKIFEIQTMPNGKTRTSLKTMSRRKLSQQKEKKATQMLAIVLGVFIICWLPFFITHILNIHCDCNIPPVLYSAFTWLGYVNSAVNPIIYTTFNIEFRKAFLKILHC
A further test deals with D(3) dopamine receptor (Homo sapiens, UniProt P35462). As to the kind of experiment: Inhibition of dopamine D3 receptor.
Sequence of D(3) dopamine receptor (P35462 whole entry): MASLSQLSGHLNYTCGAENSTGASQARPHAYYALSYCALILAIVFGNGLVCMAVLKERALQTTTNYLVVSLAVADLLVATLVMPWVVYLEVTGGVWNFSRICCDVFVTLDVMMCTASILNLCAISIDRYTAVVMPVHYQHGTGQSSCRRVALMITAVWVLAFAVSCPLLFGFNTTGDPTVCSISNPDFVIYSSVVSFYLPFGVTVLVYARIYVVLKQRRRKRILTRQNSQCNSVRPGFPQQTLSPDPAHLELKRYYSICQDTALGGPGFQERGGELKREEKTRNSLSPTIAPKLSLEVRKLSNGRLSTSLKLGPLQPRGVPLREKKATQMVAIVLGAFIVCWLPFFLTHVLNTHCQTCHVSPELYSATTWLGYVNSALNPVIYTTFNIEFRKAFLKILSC
For a further test, the target named is Cytochrome P450 3A4 (Homo sapiens, UniProt P08684). In words: Inhibition of CYP3A4. The test is classed as ADME.
Sequence of Cytochrome P450 3A4 (P08684 whole entry): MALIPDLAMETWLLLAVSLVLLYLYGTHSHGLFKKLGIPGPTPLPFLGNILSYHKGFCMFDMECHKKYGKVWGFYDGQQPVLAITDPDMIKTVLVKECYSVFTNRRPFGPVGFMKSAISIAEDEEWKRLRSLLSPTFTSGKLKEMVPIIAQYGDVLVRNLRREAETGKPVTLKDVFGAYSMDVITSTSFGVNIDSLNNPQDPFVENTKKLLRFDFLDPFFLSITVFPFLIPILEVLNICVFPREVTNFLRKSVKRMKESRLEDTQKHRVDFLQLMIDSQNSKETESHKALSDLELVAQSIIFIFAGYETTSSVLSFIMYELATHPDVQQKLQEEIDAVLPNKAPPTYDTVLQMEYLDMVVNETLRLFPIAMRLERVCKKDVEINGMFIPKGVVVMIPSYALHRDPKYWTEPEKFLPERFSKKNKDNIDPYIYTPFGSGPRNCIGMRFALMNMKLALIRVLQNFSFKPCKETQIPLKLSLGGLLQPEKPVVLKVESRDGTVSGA
The next test has as its target Cytochrome P450 2C9 (Homo sapiens, UniProt P11712). In words: Inhibition of CYP2C9. Format: ADME.

Sequence of Cytochrome P450 2D6 (P10635 whole entry): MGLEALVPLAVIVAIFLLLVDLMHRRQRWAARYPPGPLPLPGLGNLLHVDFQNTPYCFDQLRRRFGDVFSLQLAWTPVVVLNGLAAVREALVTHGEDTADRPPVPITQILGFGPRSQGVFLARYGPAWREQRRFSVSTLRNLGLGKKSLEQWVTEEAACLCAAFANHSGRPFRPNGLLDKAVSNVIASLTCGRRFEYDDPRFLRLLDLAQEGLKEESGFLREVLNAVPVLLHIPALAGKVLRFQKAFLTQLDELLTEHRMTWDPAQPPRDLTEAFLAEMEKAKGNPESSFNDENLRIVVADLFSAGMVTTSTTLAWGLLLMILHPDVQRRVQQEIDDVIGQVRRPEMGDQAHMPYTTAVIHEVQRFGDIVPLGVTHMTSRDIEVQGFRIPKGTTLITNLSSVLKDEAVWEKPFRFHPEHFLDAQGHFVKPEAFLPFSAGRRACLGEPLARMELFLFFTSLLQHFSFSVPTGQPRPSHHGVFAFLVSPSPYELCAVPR
Sequence of Cytochrome P450 2C9 (P11712 whole entry): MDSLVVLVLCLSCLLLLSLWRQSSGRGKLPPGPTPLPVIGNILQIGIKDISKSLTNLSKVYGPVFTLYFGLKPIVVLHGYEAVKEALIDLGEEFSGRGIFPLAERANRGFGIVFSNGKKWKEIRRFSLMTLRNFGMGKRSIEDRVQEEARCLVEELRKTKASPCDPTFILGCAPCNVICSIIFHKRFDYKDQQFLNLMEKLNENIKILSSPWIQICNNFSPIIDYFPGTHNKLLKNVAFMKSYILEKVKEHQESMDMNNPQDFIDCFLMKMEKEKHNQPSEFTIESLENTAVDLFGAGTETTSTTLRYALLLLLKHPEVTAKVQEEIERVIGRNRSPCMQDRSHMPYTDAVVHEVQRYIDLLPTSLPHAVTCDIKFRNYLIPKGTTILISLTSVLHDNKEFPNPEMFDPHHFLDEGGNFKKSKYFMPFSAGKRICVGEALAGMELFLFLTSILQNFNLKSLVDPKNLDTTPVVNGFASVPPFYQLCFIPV
Sequence of 5-hydroxytryptamine receptor 6 (P50406 whole entry): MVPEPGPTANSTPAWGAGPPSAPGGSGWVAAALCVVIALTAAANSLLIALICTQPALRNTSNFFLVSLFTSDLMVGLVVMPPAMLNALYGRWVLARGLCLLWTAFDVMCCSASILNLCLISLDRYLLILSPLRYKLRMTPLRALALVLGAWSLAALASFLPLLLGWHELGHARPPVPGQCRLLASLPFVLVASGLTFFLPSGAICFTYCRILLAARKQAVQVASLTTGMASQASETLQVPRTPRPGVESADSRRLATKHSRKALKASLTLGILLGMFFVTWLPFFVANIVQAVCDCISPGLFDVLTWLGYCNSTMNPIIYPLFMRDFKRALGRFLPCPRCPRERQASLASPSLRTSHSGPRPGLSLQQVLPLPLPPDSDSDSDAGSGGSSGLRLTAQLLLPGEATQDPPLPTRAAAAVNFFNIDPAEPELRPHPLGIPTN
Sequence of 5-hydroxytryptamine receptor 7 (P34969 whole entry): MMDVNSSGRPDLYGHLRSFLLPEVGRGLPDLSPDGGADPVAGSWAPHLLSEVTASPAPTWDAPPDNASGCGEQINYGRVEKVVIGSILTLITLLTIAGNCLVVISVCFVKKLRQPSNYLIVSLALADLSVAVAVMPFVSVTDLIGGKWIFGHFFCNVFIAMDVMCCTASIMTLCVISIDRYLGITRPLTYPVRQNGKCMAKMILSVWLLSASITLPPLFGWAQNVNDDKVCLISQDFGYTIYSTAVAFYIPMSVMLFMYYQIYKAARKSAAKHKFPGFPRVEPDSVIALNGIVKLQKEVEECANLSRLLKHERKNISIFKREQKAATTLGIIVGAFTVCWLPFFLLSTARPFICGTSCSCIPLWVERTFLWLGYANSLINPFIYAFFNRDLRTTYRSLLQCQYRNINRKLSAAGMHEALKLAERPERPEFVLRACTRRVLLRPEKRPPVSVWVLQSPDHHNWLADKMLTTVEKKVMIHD

The IC50 is the concentration that gives 50% inhibition. Take `Cc1c(C(=O)NCCCN2CCN(c3cccc(Cl)c3Cl)CC2)cc(-c2ccccc2)n1C`: the Activity in the test on Mus musculus [1] was 80%; in the test on Mus musculus [3] it was under 25%. For the same compound, the IC50 was 333 nM in test [2]; over 20000 nM on Cytochrome P450 2D6; 713 nM in test [4]; 984 nM against D(4) dopamine receptor; 54 nM in test [5]; over 20000 nM at Cytochrome P450 1A2. Further, the IC50 on D(2) dopamine receptor is 2540 nM; at D(3) dopamine receptor, 915 nM; on Cytochrome P450 3A4, over 20000 nM; against Cytochrome P450 2C9 it was 9700 nM.
